The results in this text go back to ChEMBL document CHEMBL1154037, “In vivo targeting of tumor-associated carbonic anhydrases using acetazolamide derivatives” (Bioorg Med Chem Lett, 2009).

The source made the active and inactive calls. The rule behind the calls is not given here.

The subject of data set [1] is Mus musculus. Briefly: Drug uptake in human LS 174T cells xenografted BALB/c nu/nu mouse at 1.26 umol, iv after 2 hrs. The data set is classed as ADME, organism-based, LS174T. The settings on record: in vivo. In short, it runs like this:
(§1)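 Balb/c nu/nu mice carried subcutaneous LS174T tumors of about 500 mg. They received 680 µg (1.26 µmol) of fluorescent compound in the tail vein and were sacrificed 1 h or 2 h later. Fluorescence microscopy was done on 10 µm sections of tumor, muscle, heart, lung, intestine, spleen, kidney and liver. Exposures were 900 ms (1 h) and 1100 ms (2 h).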

Data set [2] relates to Mus musculus. Briefly: Drug uptake in human LS 174T cells xenografted BALB/c nu/nu mouse at 1.26 umol, iv after 1 hr. The data set is classed as ADME, organism-based, LS174T. The settings on record: in vivo. An outline of the steps:
as §1
(In general: A xenograft is tissue or cells of one species grown in another, often human tumour cells in immunodeficient mice.)

Data set [3] addresses T1, Carbonic anhydrase 9 (Homo sapiens, UniProt Q16790). The data set can be described thus: Inhibition of human CA9 catalytic domain using 4-nitrophenylacetate substrate by colorimetry. An outline of the steps: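 CA IX esterase activity was measured colorimetrically via conversion of 4-nitrophenylacetate and reported as Ki. Line 15 was run in the presence of 10 µM mouse serum albumin.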

Data set [4] has as its system Kidney. Briefly: Drug uptake in human LS 174T cells xenografted BALB/c nu/nu mouse kidney at 1.26 umol, iv after 1 hr. The data set is classed as ADME, organism-based, LS174T. The settings on record: in vivo. An outline of the steps: as §1
The subject of data set [5] is Intestine. The data set can be described thus: Drug uptake in human LS 174T cells xenografted BALB/c nu/nu mouse intestine at 1.26 umol, iv after 1 hr. The data set is classed as ADME, organism-based, LS174T. The settings on record: in vivo. An outline of the steps: as §1
The subject of data set [6] is Liver. Briefly: Drug uptake in human LS 174T cells xenografted BALB/c nu/nu mouse liver at 1.26 umol, iv after 1 hr. The settings on record: in vivo. The data set is classed as ADME, organism-based, LS174T. An outline of the steps:
as §1

Data set [7] can be described thus: Drug uptake in human LS 174T cells assessed as increase in fluorescence intensity at 3 uM by FACS method relative to untreated control. The data set is classed as ADME, cell-based. The note with it: ls174t. In short, it runs like this:
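LS174T cells were incubated with fluorescein-labelled compound at 0.26 or 3 µM and analysed by flow cytometry in the FITC channel. Mean fluorescence was compared with unstained cells. Free FAM served as a dye control, and polyclonal anti-CA IX staining confirmed antigen presence.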
Background: In flow cytometry, cells or beads pass a laser one at a time.

Data set [8] concerns Mus musculus. The data set can be described thus: Toxicity in human SK-RC-52 cells xenografted BALB/c nu/nu mouse assessed as effect on body weight at 20 mg/kg, ip. The data set is classed as organism-based. Also on record: dose 20 mg/kg, route intraperitoneal. The settings on record: in vivo.
Data set [9] has as its system Homo sapiens. The data set can be described thus: Antitumor activity against human SK-RC-52 cells xenografted BALB/c nu/nu mouse assessed as inhibition of tumor growth at 20 mg/kg, ip. The data set is classed as functional, organism-based. More on the design: dose 20 mg/kg.
Data set [10] concerns Mus musculus. Briefly: Toxicity in human SK-RC-52 cells xenografted BALB/c nu/nu mouse assessed as effect on body weight at 25 mg/kg, ip. The data set is classed as organism-based. The note with it: in vivo. Also on record: dose 25 mg/kg, route intraperitoneal.
The subject of data set [11] is LS174T. The data set can be described thus: Antitumor activity against human LS 174T cells xenografted BALB/c nu/nu mouse assessed as inhibition of tumor growth at 25 mg/kg, ip. The data set is classed as functional, organism-based. More on the design: dose 25 mg/kg. An outline of the steps: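 Balb/c nude mice with subcutaneous LS174T human colorectal xenografts, dosed i.p. at 25 mg/kg/day. Vehicle controls received saline containing 15% (v/v) DMSO i.v. Tumor growth was followed as mean tumor volume ± SE, n = 5 per group. Body weight was also tracked as % of day-1 weight.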

Data set [12] deals with Blood. The data set can be described thus: Drug level in human SK-RC-52 cells xenografted BALB/c nu/nu mouse blood at 0.5 umol. iv. The settings on record: read-out: Drug uptake. The data set is classed as ADME, cell-based. In short, it runs like this: (§2)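 A bolus i.v. injection of 340 µg (0.5 µmol) was given to tumor-bearing mice. Blood concentration was estimated immediately at the end of the bolus injection.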

In data set [13] the target is Albumin (Homo sapiens, UniProt P02768). The data set can be described thus: Binding affinity to HSA by isothermal titration calorimetry. The data set is classed as ADME. A general note: ITC needs no label: the signal is the heat of the interaction.
Sequence of Albumin (P02768 whole entry): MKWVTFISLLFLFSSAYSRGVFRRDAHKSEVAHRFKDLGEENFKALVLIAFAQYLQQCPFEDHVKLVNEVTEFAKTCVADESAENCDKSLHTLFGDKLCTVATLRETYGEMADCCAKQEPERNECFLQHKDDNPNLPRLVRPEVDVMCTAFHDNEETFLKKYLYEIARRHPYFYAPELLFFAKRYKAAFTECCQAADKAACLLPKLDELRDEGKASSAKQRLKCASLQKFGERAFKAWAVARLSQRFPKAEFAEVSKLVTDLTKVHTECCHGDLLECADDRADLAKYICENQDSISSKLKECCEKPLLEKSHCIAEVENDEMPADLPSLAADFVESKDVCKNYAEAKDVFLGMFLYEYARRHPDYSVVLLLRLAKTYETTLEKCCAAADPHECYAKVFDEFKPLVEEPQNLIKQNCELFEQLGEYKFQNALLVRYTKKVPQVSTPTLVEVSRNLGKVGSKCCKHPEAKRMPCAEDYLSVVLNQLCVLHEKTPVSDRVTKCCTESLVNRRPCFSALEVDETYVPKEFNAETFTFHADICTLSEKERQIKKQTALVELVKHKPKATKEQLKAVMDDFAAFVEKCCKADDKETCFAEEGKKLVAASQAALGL
Data set [14] deals with Mus musculus. The data set can be described thus: Toxicity in human SK-RC-52 cells xenografted BALB/c nu/nu mouse assessed as effect on body weight at 340 ug, iv administered as 5 weekly injection schedule for 3 consecutive weeks. The data set is classed as organism-based. The note with it: in vivo. An outline of the steps:
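SK-RC-52 xenografted Balb/c nude mice, n = 5, given 340 µg (17 mg/kg) per injection i.v. in saline with 15% (v/v) DMSO. Body weight was monitored during therapy and expressed as % of body weight on day 1 of treatment.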

In data set [15] the test system is Homo sapiens. Briefly: Antitumor activity against human SK-RC-52 cells xenografted BALB/c nu/nu mouse assessed as inhibition of tumor growth at 340 ug, iv administered as 5 weekly injection schedule for 3 consecutive weeks. The data set is classed as functional, organism-based. An outline of the steps:
(§3)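 Subcutaneous xenografts in Balb/c nude mice, n = 5 per group. Dosing was 340 µg (17 mg/kg, 0.5 µmol) per injection i.v. Vehicle was saline with 15% (v/v) DMSO, and controls received vehicle alone. Read-out was tumor volume over time, given as mean ± SE.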

For data set [16], the system named is Blood. Briefly: Drug level in human LS 174T cells xenografted BALB/c nu/nu mouse blood at 0.5 umol. iv. The data set is classed as ADME, cell-based, LS174T. The note with it: in vivo, read-out: Drug uptake. In short, it runs like this:
as §2

Data set [17] relates to LS174T. Briefly: Antitumor activity against human LS 174T cells xenografted BALB/c nu/nu mouse assessed as inhibition of tumor growth at 340 ug, iv administered as 5 weekly injection schedule for 2 consecutive weeks. The data set is classed as functional, organism-based. In short, it runs like this:
as §3

For data set [18], the target named is T1, Carbonic anhydrase 9. The data set can be described thus: Binding affinity to human CA9 catalytic domain by isothermal titration calorimetry.

Regarding `NS(=O)(=O)c1nnc(NC(=O)c2ccc(-c3c4ccc(=O)cc-4oc4cc(O)ccc34)c(C(=O)O)c2)s1`, the Drug uptake result in [1], in data set [2], in [4], in data set [5] and in [6] was “Active” each time. In [3], the affinity corresponds to a Ki of 220 nM. For the same compound, the “fold change (FC)” value in [7] is on record as more than 10.

Consider `CCN(CC)CCNC(=O)c1c(C)[nH]c(/C=C2\C(=O)Nc3ccc(F)cc32)c1C` [SUNITINIB], for which the Activity result in [8] is on record as “Non-toxic”. The outcome in [9] was Active.

With `O=c1[nH]cc(F)c(=O)[nH]1` [FLUOROURACIL], in [10], the Activity entry is reported as “Toxic”. In addition, the result in [11] was Active.

Regarding `NS(=O)(=O)c1nnc(NC(=O)CCC(=O)NC(CCCCNC(=O)CCCc2ccc(I)cc2)C(=O)O)s1` (stereo not drawn), the concentration in [12] and in data set [16] was 250 µM in each case. Also, the Kd (in general, the constant that tells how readily two partners part at equilibrium) in [13] stood at 820 nM; in data set [18] it was 3.2 nM. Besides, the Activity result in data set [14] was “Non-toxic”. Moreover, the result in data set [15] was Active. The result in [17] was inactive.
